Compound activity deposited in PubChem BioAssay by several laboratories.
An excerpt weighted towards active compounds, which were near 1.7% of everything screened.
ZTA DNA inh = counter-screen for EBNA-1 inhibitors: inhibitors of Epstein-Barr virus ZTA | P03206 | inhibition, % at 11 µM | 0.15% of 320,000 active | ZTA-DNA binding, fluorescence polarization; in the data active = inhibition above about 33%
EBV gp42 inh = blocks Epstein-Barr virus glycoprotein 42 binding | Q1HVG2 | AID 1085 | 0.42% of 220,000 active | Fluorescence polarization binding assay, mP read-out | inhibition, % (tested at 21.74 µM); in the data active = inhibition above about 50%
HCV NS3 hel inh = inhibitors of Hepatitis C virus NS3 helicase. NS3 helicase DNA unwinding, Cy5 molecular beacon fluorescence. inhibition, % at 10.9 µM. 0.56% of 290,000 active;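 active = inhibition above the mean of all tested compounds plus 3 SD, set per campaign, cut at about 35% in these data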;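 note: 0% = DMSO wells and 100% = thioflavine S control wells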
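Test system: hepatitis C virus NS3 helicase domain fragment enzyme. Also added: annealed dual-labelled DNA beacon duplex, ATP-started. Timing: 60 min unwinding reaction at 25 °C after ATP addition. Technique: Cy5 fluorescence. Measure: % inhibition of unwinding.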
MEX-5 binding = C. elegans MEX-5 TCR-2 RNA binding activity; activity score (negative = inhibition of binding), % at 10 µM; 0.38% of 300,000 active; MEX-5/FITC-TCR2 RNA binding, fluorescence polarization; hits give low values;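 active = inhibition past about -25% in most replicates, and total fluorescence under double the plate's negative control median, limit read from the data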;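 note: 0% = DMSO and -100% = 5 µM competing unlabeled TCR2 RNA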
Target sequence (Q9XUB2 whole entry, looked up): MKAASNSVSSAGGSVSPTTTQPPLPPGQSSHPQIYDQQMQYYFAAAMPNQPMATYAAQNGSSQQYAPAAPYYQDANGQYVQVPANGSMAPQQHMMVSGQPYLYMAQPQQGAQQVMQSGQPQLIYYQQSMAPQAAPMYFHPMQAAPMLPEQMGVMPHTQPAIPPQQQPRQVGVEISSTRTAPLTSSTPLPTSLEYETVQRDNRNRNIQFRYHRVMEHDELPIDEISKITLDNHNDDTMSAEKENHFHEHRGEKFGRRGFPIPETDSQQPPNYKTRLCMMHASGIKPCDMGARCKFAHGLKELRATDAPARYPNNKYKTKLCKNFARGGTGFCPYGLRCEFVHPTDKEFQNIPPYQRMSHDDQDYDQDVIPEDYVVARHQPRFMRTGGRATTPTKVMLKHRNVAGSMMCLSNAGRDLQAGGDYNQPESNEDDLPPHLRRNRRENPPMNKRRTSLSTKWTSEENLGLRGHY
core dimer inh = HCV core protein dimerization inhibition; TR-FRET GST/Flag-core106 dimerization, 1536-well; inhibition, % at 5 µM; 0.33% of 300,000 active;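 active = inhibition above the mean of all tested compounds plus 3 SD, set per screening campaign, cut at about 45% in these data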
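Assay system – GST-tagged and Flag-tagged HCV core protein residues 1-106 · Quantity – core106 proteins, GST 13.5 nM and Flag 17 nM · Benchmarks – unlabelled core106 and no-GST-core106 wells · Read-out basis – percent inhibition of core106 dimerization signal · Detection – time-resolved FRET, ex 340 nm, em 617 and 671 nm · Schedule – 4 h at 22.5 °C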
EBNA-1 inhibitor = blocks EBNA-1 binding to DNA. EBNA-1 DNA binding, fluorescence polarization. inhibition, % at 14.8 µM. 0.34% of 300,000 active. AID 1950; in the data active = inhibition above about 28%
NS3 helicase cf = HCV NS3 helicase inhibition, confirmation assay. shares compounds with HCV NS3 hel inh. NS3 helicase DNA unwinding, Cy5 molecular beacon fluorescence. inhibition, % at 10.9 µM. 31% of 1,600 active;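 active = inhibition above the mean of all tested compounds plus 3 SD, cutoff set per campaign, cut at about 36% in these data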
FID counter trip = displaces DNA intercalator in HCV helicase counter-screen; inhibition, % at 7.9 µM; shares compounds with HCV NS3 hel inh; 4% of 1,600 active; AID 1945; DNA fluorescent intercalator displacement, fluorescence; in the data active = inhibition above about 37%;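 note: 0% = vehicle and 100% = reference compound; higher means more displacement of ethidium bromide from the DNA hairpin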
FID counter DR = displaces fluorescent intercalator from DNA, HCV helicase counter-screen | shares compounds with HCV NS3 hel inh | fluorescent intercalator displacement from DNA, fluorescence | IC50, µM | 120 tested, under 10 active | AID 2172; call rule not given here
* = called active by the depositor; u = inconclusive; x = no result given.

SMILES	ZTA DNA inh	EBV gp42 inh	HCV NS3 hel inh	MEX-5 binding	core dimer inh	EBNA-1 inhibitor	NS3 helicase cf	FID counter trip	others
COc1ccc(N2CC(C(=O)Nc3cc(C)ccn3)CC2=O)cc1 (stereo unspecified)	-25	-14	4	1	-3	-5	x	x
O=C(COC(=O)/C=C/c1cccc([N+](=O)[O-])c1)NCC1CCCO1 (stereo unspecified)	3	-9	48*	-2	1	16	-7	4
O=C1S/C(=C\C=C\c2ccco2)C(=O)N1c1ccc(O)cc1	19	4	129*	-1	51*	10	-2	11
Cc1ccc(S(=O)(=O)NCC2CCC(C(=O)NCc3ccc4c(c3)OCO4)CC2)cc1 (stereo unspecified)	16	-6	-2	-2	4	-1	x	x
COc1ccccc1NC(=O)/C=C\c1ccco1	2	x	53*	-3	7	-15	-10	-1
CCOc1ccc(S(=O)(=O)NCCC(=O)NCCOc2ccccc2OC)cc1	-3	x	x	2	-5	-2	x	x
Cc1nc2ccccn2c1C(=O)N/N=C/c1ccc2c(c1)OCO2	5	-11	40*	0	-5	-6	-11	3
O=C(NCc1ccccc1)C(c1ccc(O)cc1)N(C(=O)c1cnccn1)c1ccccc1 (stereo unspecified)	18	x	5	2	-2	4	x	x
Cc1ccc(/C=C/C(=O)Nc2cccc(S(=O)(=O)N3CCOCC3)c2)o1	17	-7	48*	-2	21	13	-1	18
CCOc1ccccc1N1CC(C(=O)N(Cc2nnc(-c3ccccc3Cl)o2)C2CC2)CC1=O (stereo unspecified)	-17	x	x	1	2	0	x	x
CN(Cc1ccccc1OCCO)CC1CCCN(CCc2ccc(Cl)cc2)C1 (stereo unspecified)	-6	x	-9	1	2	-8	x	x
N=C1/C(=C/c2coc3ccccc3c2=O)C(=O)N=C2SC(c3ccco3)=NN12	11	45	54*	u	-4	3	50*	50*
C=CCn1c(SCCC)nc2sc3c(c2c1=O)CCc1ccccc1-3	3	3	60*	-1	0	-6	-8	0
COc1ccccc1Nc1nn2c(=O)c3ccc(C(=O)N4CCCC(C)C4)cc3nc2s1 (stereo unspecified)	-6	x	-8	1	2	1	x	x
CC(C)Nc1ccc(Cl)cc1[N+](=O)[O-]	-20	-23	41*	-2	-4	-18	-12	1
CCOC(=O)CCCCCNC(=O)c1ccc(F)cc1F	-6	x	x	1	-6	10	x	x
Cc1cccn2c(=O)c3cc(C(=O)NCC4CCCO4)c(=N)n(CCN4CCOCC4)c3nc12 (stereo unspecified)	0	-21	4	-6	3	-9	x	x
O=C(O)c1cc(-c2ccco2)nn1-c1cccc(Cl)c1	10	17	48*	-8	11	7	32	0
COc1ccc(OCc2cc(C(=O)NC3CCOC(C)(C)C3)no2)c2ccccc12 (stereo unspecified)	-18	x	47*	-2	12	3	-19	-35
COc1ccc([C@H]2CC(=O)C=C(c3cccc(C(C)C)c3)C2)cc1OC	-6	x	x	x	x	x	x	x
COc1ccc(Nc2nccc(-c3ccc(C#N)cc3)n2)cc1	-10	x	37*	-3	-8	0	-6	-7
CN(C)c1ccc(N=Cc2nc(-c3ccccc3)oc2OC(=O)c2ccccc2)cc1	-6	-1	0	-19	-12	-3	x	x
Cc1ccc(-n2nc(-c3cccnc3)cc2C(=O)N2CCOCC2)c(C)c1	0	-19	5	0	42	1	x	x
Cc1cccc(NC(=S)NC(=O)/C=C/c2ccco2)n1	8	-10	77*	-3	6	2	-14	-9
CCOC(=O)C1C(=O)NC(c2ccccc2)=NC1c1ccc(O)c(OC)c1 (stereo unspecified)	1	-10	56*	0	-2	12	-14	3
SMILES	ZTA DNA inh	EBV gp42 inh	HCV NS3 hel inh	MEX-5 binding	core dimer inh	EBNA-1 inhibitor	NS3 helicase cf	FID counter trip	others
CC1(C)Cc2c(c(-c3ccco3)[nH]c(=O)c2C#N)CS1	-3	32	44*	-23	-3	5	75*	7
Cn1cc(C(=O)N/N=C/C2=C(N3CCOCC3)C(=C/c3ccc([N+](=O)[O-])cc3)/CC2)ccc1=O	0	x	x	1	16	10	x	x
Cc1ccccc1CS(=O)(=O)Cc1ccc(C(=O)NCCc2ccccc2)o1	5	x	2	-1	5	-5	x	x
COc1ccc(Cn2c(N)c(C#N)c3nc4ccccc4nc32)cc1	1	-24	3	0	-4	1	x	x
C=CCn1cnc2c(oc3ccccc32)c1=O	x	x	-1	3	x	x	x	x
CC(=O)c1cccc(OC(=O)c2ccc3c(=O)n4c(nc3c2)CCC4)c1	-3	x	x	0	-2	2	x	x
O=C(N=Nc1c(O)[nH]c2ccccc12)c1cc(-c2cccs2)[nH]n1	3	49	10	-3	-8	-3	x	x
Cc1cc(NC(=O)C2CC(=O)N(c3ccccc3C)C2)no1 (stereo unspecified)	-6	x	36*	-3	-4	-15	-9	0
O=C(N/N=C/c1c(O)ccc2ccccc12)c1ccc(CO)nc1	-3	x	39*	-12	-10	-5	7	-1
COc1ccc(N2CC(NC(=O)NCC(C)C)CC2=O)cc1 (stereo unspecified)	-2	8	53*	0	0	2	-8	-1
Cc1cccc(/N=C/c2c(O)ccc3oc4c(c23)CCCC4)n1	-6	-15	-4	-4	7	5	x	x
COC(=O)c1sc(NC(=O)COc2cccc(C)c2)nc1C	-4	21	-5	3	-1	-7	x	x
CCCCOc1ccc(C2C(C(=O)c3ccc(C)o3)=C(O)C(=O)N2Cc2ccco2)cc1 (stereo unspecified)	9	x	69*	0	36	6	135*	-49	FID counter DR=>79
NC(=O)COC(=O)c1ccc2noc(-c3ccccc3)c2c1	-7	x	29	0	-13	-20	x	x
CCCOc1ccc2ccccc2c1/C=C1\SC(=O)NC1=O	5	x	36*	1	10	-14	30	-21
Cc1ccc(-n2nc(-c3ccco3)cc2C(=O)O)c(C)c1	x	23	47*	-1	x	x	26	-5
CCOc1ccc(S(=O)(=O)N(C)CC(=O)NCc2ccccn2)cc1	-6	x	-3	1	-3	-5	x	x
